Here are results for 16 molecules from ChEMBL document CHEMBL2069305, “Discovery and optimization of a series of liver X receptor antagonists” (Bioorg Med Chem Lett, 2012).

The target in data set [1] is T1, Oxysterols receptor LXR-beta (Homo sapiens, UniProt P55055).
T1 sequence (P55055 whole entry): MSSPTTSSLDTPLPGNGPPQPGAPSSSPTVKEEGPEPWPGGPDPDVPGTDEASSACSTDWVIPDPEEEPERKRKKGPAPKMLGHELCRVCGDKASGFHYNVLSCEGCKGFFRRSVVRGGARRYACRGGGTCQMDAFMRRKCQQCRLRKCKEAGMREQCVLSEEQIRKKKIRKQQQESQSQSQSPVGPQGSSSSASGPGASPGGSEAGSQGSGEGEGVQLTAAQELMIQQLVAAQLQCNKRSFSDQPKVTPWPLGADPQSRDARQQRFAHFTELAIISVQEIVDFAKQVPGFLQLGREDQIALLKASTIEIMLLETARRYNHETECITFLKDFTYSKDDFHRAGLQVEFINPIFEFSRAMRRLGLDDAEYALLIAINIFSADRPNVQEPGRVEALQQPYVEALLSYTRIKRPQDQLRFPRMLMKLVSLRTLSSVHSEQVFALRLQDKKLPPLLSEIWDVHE
Description: Displacement of [3H]N-(4-(1,1,1,3,3,3-hexafluoro-2-hydroxypropan-2-yl)phenyl)-N-methylbenzenesulfonamide from GST-tagged LXRbeta ligand binding domain after 1 hr by scintillation proximity assay.

A short description of data set [2]: AUC in Sprague-Dawley rat at 0.5 mg/kg, iv. The settings on record: plasma. Also on record: dose 0.5 mg/kg, route intravenous. The data set is classed as ADME, organism-based. The gist of the method: (§1)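 Single intravenous dose of 0.5 mg/kg in rats; three animals per study.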
The nature of data set [3]: Oral bioavailability in Sprague-Dawley rat at 5 mg/kg. Format: ADME, organism-based. The settings on record: in vivo. The gist of the method: (§2)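 Male Sprague–Dawley rats given a single oral dose of 5 mg/kg; three animals per study.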
Data set [4] in a line: Mean residence time in Sprague-Dawley rat at 0.5 mg/kg, iv. Format: ADME, organism-based. Also on record: dose 0.5 mg/kg, route intravenous. The settings on record: in vivo. The gist of the method: as §1
In data set [5] the test system is Liver microsomes. Nature of the data set: Drug metabolism in rat liver microsomes assessed as isobutyl-hydroxylation. The data set is classed as ADME, Microsome. In general terms: Microsomes from liver hold many membrane-bound enzymes, among them those of drug oxidation.
Data set [6] is described as follows: Metabolic stability in rat liver microsomes assessed as compound remaining at 1 uM after 30 mins. The data set is classed as ADME, Microsome. The conditions noted are these: read-out: Stability.
Data set [7] in a line: Volume of distribution at steady state in Sprague-Dawley rat at 0.5 mg/kg, iv. Format: ADME, organism-based. Also on record: dose 0.5 mg/kg, route intravenous. The conditions noted are these: in vivo, read-out: Vdss. The gist of the method: as §1
A short description of data set [8]: AUC in Sprague-Dawley rat at 5 mg/kg, po. Format: ADME, organism-based. Also on record: dose 5 mg/kg, route oral. The settings on record: plasma. The method in brief: as §2
A further data set deals with HEK293. Nature of the data set: Cytotoxicity against human HEK293 cells. The data set is classed as cell-based.
In data set [9] the test system is Liver microsomes. Nature of the data set: Drug metabolism in rat liver microsomes assessed as oxidative cleavage of isobutyl group. The data set is classed as ADME, Microsome.
A short description of data set [10]: Clearance in Sprague-Dawley rat at 0.5 mg/kg, iv. Format: ADME, organism-based. Also on record: dose 0.5 mg/kg, route intravenous. The settings on record: in vivo. The method in brief:
as §1

For data set [11], the target named is T1, Oxysterols receptor LXR-beta. Description: Antagonist activity at LXRbeta ligand binding domain expressed in HEK293 cells coexpressing GAL4 assessed as decrease in […]N-(4-(1,1,1,3,3,3-hexafluoro-2-hydroxypropan-2-yl)phenyl)-N-methylbenzenesulfonamide-induced activity after 20 hrs by luciferase reporter gene assay. Format: cell-based.

Molecules are shown by their SMILES.

On to `CN(c1ccc(C(O)C(F)(F)F)cc1)S(=O)(=O)c1ccccc1` (stereo unspecified), for which, in data set [1], the IC50 was more than 10 µM.

Consider `CN(c1ccc(C(O)(c2nnn[nH]2)C(F)(F)F)cc1)S(=O)(=O)c1ccccc1` (stereo unspecified), for which, in data set [1], the IC50 was more than 10 µM.

In [1], `CN(c1ccc(C(O)(Cc2ccccc2)C(F)(F)F)cc1)S(=O)(=O)c1ccccc1` (stereo unspecified) displayed an IC50 of more than 10 µM.

On to `CN(c1ccc(C(O)(c2ncc[nH]2)C(F)(F)F)cc1)S(=O)(=O)c1ccccc1` (stereo unspecified), for which the IC50 in data set [1] was more than 10 µM.

`CN(c1ccc(C(O)(c2nnc[nH]2)C(F)(F)F)cc1)S(=O)(=O)c1ccccc1` (stereo unspecified) gave an IC50 in data set [1] of more than 10 µM.

In data set [1], `CC(C)CC#CC(O)(c1ccc(N(C)S(=O)(=O)c2ccccc2)cc1)C(F)(F)F` (stereo unspecified) had an IC50 of more than 30 µM.

Turning to `CC(C)CN(c1ccc(C(O)(C#Cc2ccc(S(C)(=O)=O)cc2)C(F)(F)F)cc1)S(=O)(=O)c1ccccc1` (stereo unspecified), the results for the AUC in [2] and in [8] were 102 ng·h/mL and 86 ng·h/mL, respectively. Also, the bioavailability in data set [3] was 9%. In addition, the MRT in data set [4] amounted to 1.3 h. The Drug metabolism entry in the data set with Liver microsomes [5] and in the data set on Liver microsomes [9] was “Active” each time. In [6], the remaining at 0.5 h, 1 µM was less than 5%. Moreover, the Vd in data set [7] came out at 4.4 L/kg. Further, the Activity entry in the data set with HEK293 was “Non-toxic”. In addition, the clearance in data set [10] was 80 mL/min/kg.

On to `CC(C)CN(c1ccc(C(O)(C#Cc2ccc(S(C)(=O)=O)cc2)C(F)(F)F)cc1)S(=O)(=O)c1cccc(C#N)c1` (stereo unspecified), for which the Activity result with HEK293 was “Non-toxic”.

In the case of `CC(C)CN(c1ccc(C(O)(C#Cc2ccc(S(=O)(=O)c3ccccc3)cc2)C(F)(F)F)cc1)S(=O)(=O)c1cccc(C#N)c1` (stereo unspecified), the IC50 in data set [11] and in data set [1] was more than 10 µM in each case.

With `CS(=O)(=O)c1ccc(C#CC(O)(c2ccc(N(CC(F)(F)F)S(=O)(=O)c3ccccc3)cc2)C(F)(F)F)cc1` (stereo unspecified), in [6], the remaining at 0.5 h, 1 µM turned out to be 85%.

Regarding `CS(=O)(=O)c1ccc(C#CC(O)(c2ccc(N(CCC(F)(F)F)S(=O)(=O)c3ccccc3)cc2)C(F)(F)F)cc1` (stereo unspecified), the remaining at 0.5 h, 1 µM in data set [6] was found to be 42%.

As for `CC(C)(C)CN(c1ccc(C(O)(C#Cc2ccc(S(C)(=O)=O)cc2)C(F)(F)F)cc1)S(=O)(=O)c1ccccc1` (stereo unspecified), in [6], the remaining at 0.5 h, 1 µM is 36%.

In [3], `CS(=O)(=O)c1ccc(C#CC(O)(c2ccc(N(CC3CC3)S(=O)(=O)c3ccccc3)cc2)C(F)(F)F)cc1` (stereo unspecified) had a bioavailability of 31%. Moreover, the mean residence time MRT in data set [4] was found to be 2.2 h. Besides, the remaining at 0.5 h, 1 µM in data set [6] was more than 95%. Also, the Vd in [7] was determined as 2.3 L/kg. Besides, the AUC in data set [8] was found to be 1380 ng·h/mL. Moreover, the clearance in data set [10] is 18.3 mL/min/kg.

In the case of `CS(=O)(=O)c1ccc(C#CC(O)(c2ccc(N(CC3CCC3)S(=O)(=O)c3ccccc3)cc2)C(F)(F)F)cc1` (stereo unspecified), the remaining at 0.5 h, 1 µM in data set [6] was less than 5%.

Turning to `CS(=O)(=O)c1ccc(C#CC(O)(c2ccc(N(CC3CCCC3)S(=O)(=O)c3ccccc3)cc2)C(F)(F)F)cc1` (stereo unspecified), in [6], the remaining at 0.5 h, 1 µM was less than 5%.

For `CN(c1ccc(C(C)(O)C(F)(F)F)cc1)S(=O)(=O)c1ccccc1` (stereo unspecified), the IC50 in data set [1] is more than 10 µM.

What is called IC50 is the concentration that inhibits the measured activity by half. As usually defined, the AUC is concentration integrated over time. A lower AUC goes with less exposure. One may read the bioavailability as dose-corrected exposure relative to a reference, in per cent. A high value points to good availability. By MRT is commonly meant a mean duration of stay, worked out from the concentration-time curve. A word on the clearance: it is the volume of plasma or blood freed of the substance per unit of time. Read a high clearance as efficient removal.
